Assay results collected from several papers.
Compare with care: the assays were run in different laboratories.
Organism: Plasmodium falciparum
Observed: parasite growth

| SMILES | test | test system | setting | IC50 |
| --- | --- | --- | --- | --- |
| C[C@H]1[C@@H](O)O[C@@H]2O[C@@]3(C)CC[C@H]4[C@H](C)CC[C@@H]1[C@@]24OO3 | – | 3D7 | 24 h, blood stage | 0.0252 µM |
| CCN(CC)CCCC(C)Nc1ccnc2cc(Cl)ccc12 (stereo not shown) | – | 3D7 | 96 h, blood stage | 0.003 µM |
| C#CCCCCCCCCCCCC(O)CC(O)CO (stereo not shown) | – | D6 | blood stage | 25.9 µg/mL |
| C[C@@]12CC[C@@H](O)[C@]3(C)C4=CC(=O)OCC4=C[C@@H](OC1=O)C23 (stereo partly shown) | – | D6 | 72 h, blood stage | 0.9 µg/mL |
| C[C@@H]1CN(c2nc3cc(Cl)ccc3n2Cc2ccccc2)C[C@H](C)N1 | – | NF54 | blood stage | 0.216 µM |
| Cc1ccc(C(=O)Nc2ccc(S(=O)(=O)O)c3cc(S(=O)(=O)O)cc(S(=O)(=O)O)c23)cc1NC(=O)c1cccc(NC(=O)Nc2cccc(C(=O)Nc3cc(C(=O)Nc4ccc(S(=O)(=O)O)c5cc(S(=O)(=O)O)cc(S(=O)(=O)O)c45)ccc3C)c2)c1 | SYBR Green | – | blood stage | > 100 µM |
| C[C@@]12CCC[C@]3(C)C4=CC(=O)OCC4=C[C@@H](OC1=O)C23 (stereo partly shown) | – | W2 | 72 h, drug-resistant strain, blood stage | 0.2 µg/mL |
| COC1=CC(c2ccco2)=NC1=Cc1ccc(CCCCCCCCCC(C)O)[nH]1 (stereo not shown) | – | D6 | blood stage | > 2.5 µM |
| O=C(O)c1cc(-c2ccc(Br)cc2)nc2ccc(Cl)cc12 | SYBR Green | – | blood stage | 60 µM |
| Clc1ccc2c(nc(N3CCNCC3)n2Cc2ccccc2)c1Cl | – | NF54 | blood stage | 0.055 µM |
| C#CCCCCCCCCC=CCC(O)CC(O)CO (stereo not shown) | – | D6 | blood stage | > 47.6 µg/mL |
| c1ccc(Cn2c(N3CCNCC3)nc3cc(-c4ccncc4)ccc32)cc1 | – | NF54 | blood stage | 1.67 µM |
| O=C(Nc1ccccc1C(=O)O)c1ccc(-c2ccc(F)cc2)cc1 | resazurin | NF54 | 48 h, gametocyte | > 10 µM |
| CCOc1ccc(-c2nc(CNCCc3ccc(F)cc3)cs2)cc1 | SYBR Green | – | blood stage | 17.1 µM |
| CCN(CC)CCCC(C)Nc1ccnc2cc(Cl)ccc12 (stereo not shown) | ELISA | 3D7 | blood stage | 0.0074 µM |
| CCN(CC)CCCC(C)Nc1ccnc2cc(Cl)ccc12 (stereo not shown) | – | D6 | blood stage | 0.01 µM |
| CCCCCCCCCCCCCC(O)CC(O)CO (stereo not shown) | – | D6 | blood stage | 28.2 µg/mL |
| O=C1C(O)=C([C@H]2CC[C@H](c3ccc(Cl)cc3)CC2)C(=O)c2ccccc21 | – | 3D7 | 24 h, blood stage | 0.0065 µM |
| CO[C@H]1/C=C/O[C@@]2(C)Oc3c(C)c(O)c4c(O)c(c(/C=N/N5CCN(C)CC5)c(O)c4c3C2=O)NC(=O)/C(C)=C\C=C[C@H](C)[C@H](O)[C@@H](C)[C@@H](O)[C@@H](C)[C@H](OC(C)=O)[C@@H]1C | SYBR Green | – | blood stage | 7.81 µM |
| NCCNc1nc2cc(Cl)ccc2n1Cc1ccccc1 | – | NF54 | blood stage | 0.245 µM |

| SMILES | test | test system | setting | IC50 |
| --- | --- | --- | --- | --- |
| CCCCCCCc1c(O)cc(CC=C(C)C)c(O)c1C=O | – | W2 | 72 h, drug-resistant strain, blood stage | 2.7 µg/mL |
| Clc1ccc2c(nc(N3CCNCC3)n2Cc2ccccc2)c1-c1ccncc1 | – | NF54 | blood stage | 2.17 µM |
| COC1=CC(c2ccc[nH]2)=NC1=Cc1ccc(CCCCCCCCCCO)[nH]1 | – | D6 | blood stage | 0.108 µM |
| C[C@@H](c1cc(Cl)cc(Cl)c1)N(C)c1ncc2c(N)nc(N)nc2n1 | SYBR Green | – | blood stage | 8.18 µM |
| Clc1ccc2c(c1)nc(NCCNCc1ccncc1)n2Cc1ccccc1 | – | NF54 | blood stage | 2.28 µM |
| CCN(CC)CCCC(C)Nc1ccnc2cc(Cl)ccc12 (stereo not shown) | – | NF54 | blood stage | 0.008 µM |
| c1ccc(Cn2c(N3CCNCC3)nc3cc(-c4ccccc4)ccc32)cc1 | – | NF54 | blood stage | 6.96 µM |
| CC(C)Cn1c(=O)n(C)c(=O)c2c(-c3cncn3C)n(Cc3cccc4ccccc34)nc21 | SYBR Green | – | blood stage | 4.82 µM |
| Cc1cccc(C(=O)O)c1NC(=O)c1ccccc1-c1ccccc1 | resazurin | NF54 | 48 h, gametocyte | > 10 µM |
| CN1CCN(C2CCN(c3nccc4[nH]c(-c5cc(F)cc(F)c5)nc34)CC2)CC1 | – | NF54 | blood stage | < 0.1 µM |
| Cc1cc(NC(=O)Nc2ccc3c(c2)OC(F)(F)O3)cc(C(F)(F)F)n1 | – | NF54 | blood stage | 0.29 µM |
| CC[C@@H](C)[C@H]1O[C@@H](c2c(O)c(-c3ccccc3)cn(O)c2=O)[C@H](C)C[C@@H]1C | – | D6 | 72 h, blood stage | 0.33 µg/mL |
| O=C(O)c1ccccc1NC(=O)c1ccccc1-c1ccccc1 | resazurin | NF54 | 48 h, gametocyte | > 10 µM |
| COc1cccc2c(-c3ccc4c(c3O)[C@@H](C)N[C@H](C)C4)c(C)cc(OC)c12 | SYBR Green | NF54 | blood stage | 1.33 µM |
| Cc1cccc(C(=O)O)c1NC(=O)c1ccc(-c2ccccc2)cc1 | resazurin | NF54 | 48 h, gametocyte | 1.14 µM |
| Cc1ccc2oc(-c3cc(NC(=O)Cc4ccccc4)ccc3Cl)nc2c1 | SYBR Green | – | blood stage | 23.4 µM |
| C[C@@H]1CC[C@H]2[C@@H](C)C(=O)O[C@@H]3O[C@@]4(C)CC[C@@H]1[C@]32OO4 | – | D6 | 72 h, blood stage | 0.0047 µg/mL |
| Cc1onc(-c2ccccc2)c1-c1ccc(S(N)(=O)=O)cc1 | SYBR Green | – | blood stage | > 100 µM |
| O=C(O)c1ccc(F)cc1NC(=O)c1ccccc1-c1ccccc1 | resazurin | NF54 | 48 h, gametocyte | > 10 µM |
| COc1cc(NC(C)CCCNCOC(=O)NCCCC(C)Nc2cc(OC)cc3cccnc23)c2ncccc2c1.Cl.Cl (stereo not shown) | – | W2 | drug-resistant strain, blood stage | 2.7 µg/mL |
